Screening results: PubChem BioAssay, Sanford-Burnham Center for Chemical Genomics
LMPTP block = LMPTP phosphatase inhibitors, primary screen, biochemical, fluorescence intensity, uHTS; recombinant LMPTP-A, OMFP fluorogenic substrate; Low molecular weight phosphotyrosine protein phosphatase (Homo sapiens), P24666; actives 0.22% (n = 360,000); inhibition, % at 20 µM;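 active = compounds that cut the enzyme signal by at least half of the control window in the single-dose screen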;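 also: plate controls were DMSO wells with enzyme plus substrate for no effect and substrate without enzyme for full effect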
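Test system: LMPTP-A, protein tyrosine phosphatase of low molecular weight; Input: 0.625 nM enzyme; Incubation: 50 min dark incubation at room temperature; Signal: endpoint fluorescence intensity from OMFP dephosphorylation; Read-out basis: % inhibition versus control wells.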
STEP inh = STEP phosphatase inhibitors, primary screen, biochemical, fluorescence intensity, uHTS; Tyrosine-protein phosphatase non-receptor type 5 (Homo sapiens), P54829; AID 588621, 2011; recombinant STEP, OMFP fluorogenic substrate; inhibition, % at 20 µM; actives 0.25% (n = 360,000);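 active = inhibition at 20 µM, scaled per plate between control wells, above about 37%, limit read from the data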;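 also: 0% = DMSO with enzyme and substrate and 100% = substrate only without enzyme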
Target sequence (P54829 whole entry, looked up): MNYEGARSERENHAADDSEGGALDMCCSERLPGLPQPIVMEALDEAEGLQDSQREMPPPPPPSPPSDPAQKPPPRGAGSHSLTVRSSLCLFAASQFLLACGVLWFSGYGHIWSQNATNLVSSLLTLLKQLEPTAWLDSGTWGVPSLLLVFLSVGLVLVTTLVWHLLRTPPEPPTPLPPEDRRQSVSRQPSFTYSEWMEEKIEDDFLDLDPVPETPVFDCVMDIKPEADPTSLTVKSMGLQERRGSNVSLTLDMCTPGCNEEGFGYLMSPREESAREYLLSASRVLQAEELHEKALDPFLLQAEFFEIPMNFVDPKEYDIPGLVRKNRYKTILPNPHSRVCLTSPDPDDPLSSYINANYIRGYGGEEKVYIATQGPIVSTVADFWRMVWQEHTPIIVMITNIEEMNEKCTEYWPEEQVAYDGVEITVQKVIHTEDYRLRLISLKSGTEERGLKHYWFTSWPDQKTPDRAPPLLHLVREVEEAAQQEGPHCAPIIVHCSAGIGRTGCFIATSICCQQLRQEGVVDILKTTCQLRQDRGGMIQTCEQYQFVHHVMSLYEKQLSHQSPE
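Material: STEP (striatal-enriched tyrosine phosphatase) enzyme, cell-free; Compound dosing: 20 µM single dose in 1% DMSO; Technique: fluorescence read at 480 nm ex / 540 nm em; Times: reaction 20 min, ambient temperature; Medium: 50 mM Bis-Tris pH 6.0 with 2.5 mM DTT and 0.005% Tween 20; Also added: OMFP at 25 µM.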
FAS-TE inh = FAS thioesterase domain inhibitors, primary screen, biochemical, fluorescence intensity, uHTS. recombinant FAS-TE, OMFH fluorogenic substrate, fluorescence endpoint. inhibition, % at 15 µM. actives 0.67% (n = 360,000). AID 602261, 2012;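 active = compounds whose normalised, plate-corrected inhibition of enzyme fluorescence in the single-dose primary screen is 50% or more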;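 also: 0% = DMSO with enzyme and 100% = substrate without enzyme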
Scp-1 inhibitor = Scp-1 phosphatase inhibitors, primary screen, biochemical, colorimetric, uHTS | Carboxy-terminal domain RNA polymerase II polypeptide A small phosphatase 1 (Homo … | Recombinant Scp1, phosphopeptide, malachite green phosphate absorbance | inhibition, % at 20 µM | actives 0.88% (n = 340,000) | AID 493091, 2011;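 active = inhibition above about 50% at 20 µM, limit read from the data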;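 also: plate controls were DMSO wells with enzyme for no effect and wells lacking enzyme for full effect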
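Test system – truncated SCP-1 phosphatase (76-261aa) · Reagent – Phosphorylated 17-residue peptide substrate · Incubation – 45 min room-temperature reaction, 5 min colour, 30 min stabiliser · Detection – colorimetric phosphate reagent with accelerator and stabiliser, absorbance at 630 nm · Measure – % inhibition at 20 µM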
SUMO1 PPI mod = modulators of SUMO1 protein-protein interactions, primary screen, biochemical, uHTS. Small ubiquitin-related modifier 1 (Homo sapiens), P63165. SUMO1 binding to a labelled peptide, TR-FRET, 1 h. inhibition, % at 20 µM. actives 0.33% (n = 360,000). AID 602429, 2012; in the data active = inhibition above about 37%
Target sequence (P63165 whole entry, looked up): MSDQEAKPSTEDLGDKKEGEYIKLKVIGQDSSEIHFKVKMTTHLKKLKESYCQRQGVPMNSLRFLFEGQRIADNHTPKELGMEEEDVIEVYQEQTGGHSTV
FAS-TE conf = FAS thioesterase domain inhibitors, confirmation, biochemical, fluorescence intensity, single concentration | shares compounds with FAS-TE inh | recombinant FAS-TE, OMFH fluorogenic substrate | inhibition, % at 15 µM | actives 45% (n = 2,300);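 active = compounds inhibiting the enzyme by at least 50% at 15 µM in any one of the replicates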;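 also: 0% = enzyme with DMSO only and 100% = wells lacking enzyme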
* = called active by the depositor; / = not tested or not shown. Most compounds without a hit are left out; they make up all but 1.9% or so of the library.

SMILES | LMPTP block | STEP inh | FAS-TE inh | Scp-1 inhibitor | SUMO1 PPI mod | FAS-TE conf
O=C(COc1ccc([N+](=O)[O-])cc1)Nc1ccc2c(c1)OCO2 | 0 | -3 | 59* | 3 | -10 | 41
Cc1ccc(S(=O)(=O)c2nnn3c2nc(NCCCN2CCCC2=O)c2ccccc23)cc1C | 2 | 1 | 71* | 3 | 56* | 69*
O=C(NCC1CCCCC1)c1cc([N+](=O)[O-])ccc1Cl | 1 | 1 | 51* | -4 | -28 | 56*
COc1ccc(CC(=O)Nc2nc(-c3ccc(F)c(F)c3)cs2)cc1 | 3 | 0 | 36 | -11 | 0 | /
Cc1ccc(NC(=O)C2=C(c3ccccc3)S(=O)(=O)CCS2(=O)=O)cc1 | 0 | 0 | 75* | -8 | -2 | 83*
COC(=O)c1ccc(N)cc1O | 1 | 0 | -17 | 12 | 1 | /
CC(=O)c1ccccc1N(C(=O)Cn1nnc2ccccc21)C(C(=O)NCC1CCCO1)c1ccc(N2CCOCC2)cc1 (configuration not stated) | 0 | -2 | -6 | -11 | 6 | /
Cc1nnc(NC(=O)CSc2ccccc2N)s1 | 2 | -2 | -6 | 1 | 3 | /
CCCNC(=O)c1ccc2c(=O)c(O)c(-c3ccc(C)cc3)[nH]c2c1 | 0 | 1 | -3 | -6 | -29 | /
COc1ccc2c(c1)CN(C)S(=O)(=O)c1ccccc1-2 | -2 | -5 | -3 | -1 | -5 | /
CC(NC(=O)c1ccc([N+](=O)[O-])cc1[N+](=O)[O-])c1ccc(-c2ccccc2)cc1 (configuration not stated) | 1 | -3 | 55* | 3 | -7 | 42
CC[n+]1ccccc1/C=C/Nc1ccccc1 | 0 | -3 | -5 | 5 | -6 | /
COc1ccc(C(=O)Nc2cc([N+](=O)[O-])ccc2N2CCCC2)cc1 | 0 | 1 | 58* | -2 | -29 | 52*
Cc1ccc(S(=O)(=O)N2C[C@H]3C(=O)C[C@@H](c4ccccc4)N(S(C)(=O)=O)[C@H]3C[C@H]2c2ccccc2)cc1 | 2 | 1 | 17 | / | 0 | /
CC1(C(=O)NS(=O)(=O)C2CC2)CCCN(C(=O)c2cccs2)C1 (configuration not stated) | 0 | -2 | -7 | / | 0 | /
O=C(CC(C(=O)O)c1ccc(Cl)cc1)c1ccc(Cl)c(Cl)c1 (configuration not stated) | 2 | 0 | 80* | -12 | 5 | 81*
Cc1ccc(NC(=O)N(Cc2ccc3c(c2)OCO3)Cc2cc3cc4c(cc3[nH]c2=O)OCCO4)cc1 | 4 | -2 | 75* | -6 | -2 | 26
CC(C)(C)SCCNC(=O)/C=C/c1cccc([N+](=O)[O-])c1 | -2 | -1 | 72* | -5 | -22 | 62*
CC1CCN(C(=O)CN2C(=O)C(=O)N(C)C2=O)c2ccccc2S1 (configuration not stated) | -1 | -3 | -5 | -5 | -2 | /
COc1ccc(CC(=O)N(C)Cc2ccc(C(C)(C)C)cc2)cc1S(=O)(=O)N1CCOCC1 | 1 | 0 | 80* | 2 | 6 | 82*
COc1ccccc1N1CCN(C(=O)CCCn2c(=S)[nH]c3ccccc3c2=O)CC1 | 0 | 1 | 53* | / | 0 | 20
O=C1CC(N2CCN(c3ccc(S(=O)(=O)N4CCOCC4)cc3)CC2)C(=O)N1Cc1ccccc1 (configuration not stated) | -1 | 13 | 56* | -1 | 0 | 65*
O=C(Cc1ccc(F)cc1)Nc1nc(-c2ccc(F)c(F)c2)cs1 | 3 | 0 | 51* | -11 | 0 | 6
CC(C)(C)c1ccc(OCCC(=O)OCC(=O)NC(=O)NC2CCCC2)cc1 | 2 | 2 | 41 | -8 | 3 | /
Cc1ccc(S(=O)(=O)N2[C@H](c3ccccc3)CC(=O)[C@@H]3CN(S(=O)(=O)c4ccccc4)[C@H](c4ccccc4)C[C@@H]32)cc1 | 2 | 1 | 83* | / | 0 | 28
SMILES | LMPTP block | STEP inh | FAS-TE inh | Scp-1 inhibitor | SUMO1 PPI mod | FAS-TE conf
Cc1ccc(NC(=O)c2cc(S(=O)(=O)N(C)C)ccc2N2CCCC2)cc1F | 3 | -1 | 51* | -15 | 0 | 58*
C=CCN1c2ccccc2[C@]23C[C@@H](C(=O)OC)N(C(=O)NC4CCCC4)C2=NC(C(=O)OC)=C(C(=O)OC)[C@H]13 | 1 | -1 | 75* | -10 | 6 | 0
CC(C)(C)c1ccc(C(=O)NCCC(=O)Nc2cc(Cl)ccc2N2CCOCC2)cc1 | 1 | -1 | 67* | -10 | 1 | 67*
CCN(CC(=O)NCc1ccc(Cl)cc1)C(=O)/C=C/c1ccccc1 | -1 | -1 | 18 | -7 | 2 | /
O=C(O)C1CCC(N2C(=O)c3cccc([N+](=O)[O-])c3C2=O)CC1 (configuration not stated) | -1 | 0 | -6 | -8 | -32 | /
O=C(/C=C/c1cccc([N+](=O)[O-])c1)NCCSCc1ccc(Cl)cc1 | 4 | 0 | 54* | -13 | -17 | 51*
O=C(O)c1cccc(CN2C(=O)S/C(=C/c3ccccc3[N+](=O)[O-])C2=O)c1 | 0 | 4 | -6 | -8 | 2 | /
O=C(N/N=C\c1ccc(-c2ccc([N+](=O)[O-])cc2)o1)c1ccc2c(c1)OCO2 | -1 | -2 | -24 | -13 | -16 | /
CCOC(=O)[C@H]1[C@H]2COc3ccc(Br)cc3[C@@H]2N2C(=O)c3ccc(Cl)cc3NC(=O)[C@@]12C | 2 | -2 | 78* | -6 | -3 | 28
CCc1ccc(C(=O)NNc2cc(Cl)ccc2Cl)cc1 | 0 | 1 | 50* | -23 | -1 | 14
C[C@@H](NC(=O)c1[nH]cnc1C(=O)Nc1ccc(Cl)cc1)c1ccccc1 | 1 | -4 | 64* | 12 | 18 | 63*
Cc1cc2nc(-c3ccc(F)cc3)c(Cc3cccc(Cl)c3)n2c(C)c1Br | 2 | / | 14 | / | 16 | /
NC(=O)[C@H]1CC2(CC(c3cccc(NC(=O)CC(c4ccccc4)c4ccccc4)c3)=NO2)CN1C(=O)c1ccccc1C(=O)c1ccccc1 (some centres not stated) | 2 | -1 | 75* | -4 | 7 | 11
